Assays:
HL-60(TB) = assay: Cytotoxicity against human HL-60(TB) cells after 48 hrs by SRB assay; assay type: functional; details: HL-60, 48 h
Outline: (§1)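 NCI-60 five-dose screen at 10−8 to 10−4 M. Cells were plated at 5,000–40,000/well in RPMI 1640 with 5% FBS and 2 mM L-glutamine, then preincubated 24 h, and time-zero plates were TCA-fixed. Compound was added from DMSO stocks and exposed 48 h at 37 °C. Cells were TCA-fixed, SRB-stained, and read at 515 nm. LC50 is the concentration halving the cell population through cell death.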

MOLT-4 = assay: Cytotoxicity against human MOLT4 cells after 48 hrs by SRB assay; assay type: functional; details: MOLT-4, 48 h; outline: as §1
A549 = assay: Cytotoxicity against human A549 cells after 48 hrs by SRB assay; assay type: functional; details: A549, 48 h; outline: as §1
HOP-92 = assay: Cytotoxicity against human HOP92 cells after 48 hrs by SRB assay; assay type: functional; details: HOP-92, 48 h; outline: as §1
NCI-H226 = assay: Cytotoxicity against human NCI-H226 cells after 48 hrs by SRB assay; assay type: functional; details: NCI-H226, 48 h; outline: as §1
NCI-H23 = assay: Cytotoxicity against human NCI-H23 cells after 48 hrs by SRB assay; assay type: functional; details: NCI-H23, 48 h; outline: as §1
COLO 205 = assay: Cytotoxicity against human COLO205 cells after 48 hrs by SRB assay; assay type: functional; details: COLO 205, 48 h; outline: as §1
KM12 = assay: Cytotoxicity against human KM12 cells after 48 hrs by SRB assay; assay type: functional; details: KM12, 48 h; outline: as §1
SF-268 = assay: Cytotoxicity against human SF268 cells after 48 hrs by SRB assay; assay type: functional; details: SF-268, 48 h; outline: as §1
SF-295 = assay: Cytotoxicity against human SF295 cells after 48 hrs by SRB assay; assay type: functional; details: SF-295, 48 h; outline: as §1
U-251 = assay: Cytotoxicity against human U251 cells after 48 hrs by SRB assay; assay type: functional; details: U-251, 48 h
Outline: (§2)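 NCI-60 screen: cells grown in RPMI 1640 with 5% FBS and 2 mM L-glutamine, plated at 5,000–40,000 cells/well by doubling time, and preincubated 24 h at 37 °C before drug. Drug was diluted from DMSO stock and given at five concentrations, 10−4 to 10−8 M, for 48 h. Cells fixed with cold TCA, SRB stained, OD read at 515 nm against time-zero and vehicle plates. LC50 taken as the concentration that halves cell population through cell death.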

LOX IMVI = assay: Cytotoxicity against human LOXIMVI cells after 48 hrs by SRB assay; assay type: functional; outline: as §1
M14 = assay: Cytotoxicity against human M14 cells after 48 hrs by SRB assay; assay type: functional; details: M14, 48 h; outline: as §1
MDA-MB-435 = assay: Cytotoxicity against human MDA-MB-435 cells after 48 hrs by SRB assay; assay type: functional; details: MDA-MB-435, 48 h; outline: as §1
SK-MEL-28 = assay: Cytotoxicity against human SK-MEL-28 cells after 48 hrs by SRB assay; assay type: functional; details: SK-MEL-28, 48 h; outline: as §1
SK-MEL-5 = assay: Cytotoxicity against human SK-MEL-5 cells after 48 hrs by SRB assay; assay type: functional; details: SK-MEL-5, 48 h; outline: as §1
UACC-257 = assay: Cytotoxicity against human UACC257 cells after 48 hrs by SRB assay; assay type: functional; details: UACC-257, 48 h; outline: as §2
OVCAR-3 = assay: Cytotoxicity against human OVCAR3 cells after 48 hrs by SRB assay; assay type: functional; details: OVCAR-3, 48 h; outline: as §1
OVCAR-4 = assay: Cytotoxicity against human OVCAR4 cells after 48 hrs by SRB assay; assay type: functional; details: OVCAR-4, 48 h; outline: as §1
SK-OV-3 = assay: Cytotoxicity against human SKOV3 cells after 48 hrs by SRB assay; assay type: functional; details: SK-OV-3, 48 h; outline: as §1
786-0 = assay: Cytotoxicity against human 786-0 cells after 48 hrs by SRB assay; assay type: functional; details: 786-0, 48 h; outline: as §1
ACHN = assay: Cytotoxicity against human ACHN cells after 48 hrs by SRB assay; assay type: functional; outline: as §1
RXF 393 = assay: Cytotoxicity against human RXF393 cells after 48 hrs by SRB assay; assay type: functional; details: RXF 393, 48 h; outline: as §1
SN12C = assay: Cytotoxicity against human SN12C cells after 48 hrs by SRB assay; assay type: functional; outline: as §1
UO-31 = assay: Cytotoxicity against human UO31 cells after 48 hrs by SRB assay; assay type: functional; details: UO-31, 48 h; outline: as §2
DU-145 = assay: Cytotoxicity against human DU145 cells after 48 hrs by SRB assay; assay type: functional; details: DU-145, 48 h; outline: as §1
MDA-MB-231 = assay: Cytotoxicity against human MDA-MB-231 cells after 48 hrs by SRB assay; assay type: functional; details: MDA-MB-231, 48 h; outline: as §1
[1] = Cytotoxicity against human Hs 578T cells after 48 hrs by SRB assay; assay type: functional; outline: as §1
BT-549 = assay: Cytotoxicity against human BT549 cells after 48 hrs by SRB assay; assay type: functional; details: BT-549, 48 h; outline: as §1
MDA-MB-468 = assay: Cytotoxicity against human MDA-MB-468 cells after 48 hrs by SRB assay; assay type: functional; details: MDA-MB-468, 48 h; outline: as §1
[2] = Antileukemic activity against human M9-ENL1 cells after 24 hrs by annexin V/7-AAD staining-based flow cytometric analysis; assay type: functional, cell-based
Outline: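 M9-ENL1 cells in alpha-MEM with 5% human plasma, 20% FBS, SCF, IL-3, IL-7 and FLT3. Drug came from a DMSO stock diluted in PBS (≤0.5% DMSO final), for 24 h over 0.5-10 μM. Cells negative for both annexin V and 7-AAD were taken as non-apoptotic and normalized to vehicle. EC50 read from dose-response curves, triplicate.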

[3] = Cytotoxicity against hematopoietic progenitor cells isolated from human umbilical cord blood by annexin V staining-based flow cytometric analysis; assay type: cell-based
Outline: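 Cord-blood mononuclear cells from Ficoll-Paque were plated in serum-free medium, with drug from a DMSO stock (≤0.5% DMSO final). Cells were stained for CD34, CD45 and annexin V. The non-apoptotic fraction (annexin V-negative within the CD34+CD45dim compartment) was normalized to vehicle, and EC50 was fitted where possible. Triplicate.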

[4] = Potency index, ratio of parthenolide EC50 to compound EC50 for human M9-ENL1 cells; assay type: functional
[5] = read-out: LC50 (the source's name)

SMILES: C=C1C(=O)O[C@H]2[C@H]1CC/C(COC(=O)NCCCCCNC(=O)OC/C1=C/CC[C@@]3(C)O[C@H]3[C@H]3OC(=O)C(=C)[C@@H]3CC1)=C\CC[C@@]1(C)O[C@@H]21
- GI50 (HL-60(TB)): 0.31 µM
- CC50 (HL-60(TB); [5]): > 100 µM
- GI50 (MOLT-4): 1.48 µM
- CC50 (MOLT-4; [5]): > 100 µM
- GI50 (A549): 14.9 µM
- CC50 (A549; [5]): 71.7 µM
- GI50 (HOP-92): 1.3 µM
- CC50 (HOP-92; [5]): 8.61 µM
- GI50 (NCI-H226): 2.56 µM
- CC50 (NCI-H226; [5]): 30.9 µM
- GI50 (NCI-H23): 2.66 µM
- CC50 (NCI-H23; [5]): 45.5 µM
- GI50 (COLO 205): 0.52 µM
- CC50 (COLO 205; [5]): 7.97 µM
- GI50 (KM12): 6.53 µM
- CC50 (KM12; [5]): 54.2 µM
- GI50 (SF-268): 3.08 µM
- CC50 (SF-268; [5]): 42.3 µM
- GI50 (SF-295): 11.1 µM
- CC50 (SF-295; [5]): 65.2 µM
- GI50 (U-251): 3.51 µM
- CC50 (U-251; [5]): 51.5 µM
- GI50 (LOX IMVI): 0.46 µM
- CC50 (LOX IMVI; [5]): 5.82 µM
- GI50 (M14): 1.71 µM
- CC50 (M14; [5]): 8.2 µM
- GI50 (MDA-MB-435): 1.51 µM
- CC50 (MDA-MB-435; [5]): 7.3 µM
- GI50 (SK-MEL-28): 1.58 µM
- CC50 (SK-MEL-28; [5]): 12.6 µM
- GI50 (SK-MEL-5): 3.19 µM
- CC50 (SK-MEL-5; [5]): 37 µM
- GI50 (UACC-257): 2.07 µM
- CC50 (UACC-257; [5]): 42.4 µM
- GI50 (OVCAR-3): 0.76 µM
- CC50 (OVCAR-3; [5]): 5.07 µM
- GI50 (OVCAR-4): 2.72 µM
- CC50 (OVCAR-4; [5]): 41.9 µM
- GI50 (SK-OV-3): 5.99 µM
- CC50 (SK-OV-3; [5]): 49.9 µM
- GI50 (786-0): 1.57 µM
- CC50 (786-0; [5]): 6.39 µM
- GI50 (ACHN): 3.05 µM
- CC50 (ACHN; [5]): 35.4 µM
- GI50 (RXF 393): 0.85 µM
- CC50 (RXF 393; [5]): 6.35 µM
- GI50 (SN12C): 2.49 µM
- CC50 (SN12C; [5]): 45.5 µM
- GI50 (UO-31): 8.9 µM
- CC50 (UO-31; [5]): 52.3 µM
- GI50 (DU-145): 3.06 µM
- LC50 (concentration killing half the cells) (DU-145): 32.6 µM
- GI50 (MDA-MB-231): 1.47 µM
- LC50 (MDA-MB-231): 6.4 µM
- GI50 [1]: 2.91 µM
- CC50 [1, 5]: > 100 µM
- GI50 (BT-549): 1 µM
- LC50 (BT-549): 4.96 µM
- GI50 (MDA-MB-468): 1.06 µM
- LC50 (MDA-MB-468): 24.7 µM
- EC50 [2]: 0.57 µM
- EC50 [3]: > 10 µM
- Ratio EC50 [4]: 2
